The source of these data is ChEMBL document CHEMBL4229337, “Design, synthesis and biological evaluation of 1-hydroxy-2-phenyl-4-pyridyl-1H-imidazole derivatives as xanthine oxidase inhibitors” (Eur J Med Chem, 2018).

In one data set the target is T1, Xanthine dehydrogenase/oxidase (Bos taurus, UniProt P80457). Description: Inhibition of bovine xanthine oxidase assessed as reduction in uric acid formation using xanthine as substrate preincubated for 15 mins followed by substrate addition by spectrophotometric analysis.
T1 sequence (P80457 whole entry): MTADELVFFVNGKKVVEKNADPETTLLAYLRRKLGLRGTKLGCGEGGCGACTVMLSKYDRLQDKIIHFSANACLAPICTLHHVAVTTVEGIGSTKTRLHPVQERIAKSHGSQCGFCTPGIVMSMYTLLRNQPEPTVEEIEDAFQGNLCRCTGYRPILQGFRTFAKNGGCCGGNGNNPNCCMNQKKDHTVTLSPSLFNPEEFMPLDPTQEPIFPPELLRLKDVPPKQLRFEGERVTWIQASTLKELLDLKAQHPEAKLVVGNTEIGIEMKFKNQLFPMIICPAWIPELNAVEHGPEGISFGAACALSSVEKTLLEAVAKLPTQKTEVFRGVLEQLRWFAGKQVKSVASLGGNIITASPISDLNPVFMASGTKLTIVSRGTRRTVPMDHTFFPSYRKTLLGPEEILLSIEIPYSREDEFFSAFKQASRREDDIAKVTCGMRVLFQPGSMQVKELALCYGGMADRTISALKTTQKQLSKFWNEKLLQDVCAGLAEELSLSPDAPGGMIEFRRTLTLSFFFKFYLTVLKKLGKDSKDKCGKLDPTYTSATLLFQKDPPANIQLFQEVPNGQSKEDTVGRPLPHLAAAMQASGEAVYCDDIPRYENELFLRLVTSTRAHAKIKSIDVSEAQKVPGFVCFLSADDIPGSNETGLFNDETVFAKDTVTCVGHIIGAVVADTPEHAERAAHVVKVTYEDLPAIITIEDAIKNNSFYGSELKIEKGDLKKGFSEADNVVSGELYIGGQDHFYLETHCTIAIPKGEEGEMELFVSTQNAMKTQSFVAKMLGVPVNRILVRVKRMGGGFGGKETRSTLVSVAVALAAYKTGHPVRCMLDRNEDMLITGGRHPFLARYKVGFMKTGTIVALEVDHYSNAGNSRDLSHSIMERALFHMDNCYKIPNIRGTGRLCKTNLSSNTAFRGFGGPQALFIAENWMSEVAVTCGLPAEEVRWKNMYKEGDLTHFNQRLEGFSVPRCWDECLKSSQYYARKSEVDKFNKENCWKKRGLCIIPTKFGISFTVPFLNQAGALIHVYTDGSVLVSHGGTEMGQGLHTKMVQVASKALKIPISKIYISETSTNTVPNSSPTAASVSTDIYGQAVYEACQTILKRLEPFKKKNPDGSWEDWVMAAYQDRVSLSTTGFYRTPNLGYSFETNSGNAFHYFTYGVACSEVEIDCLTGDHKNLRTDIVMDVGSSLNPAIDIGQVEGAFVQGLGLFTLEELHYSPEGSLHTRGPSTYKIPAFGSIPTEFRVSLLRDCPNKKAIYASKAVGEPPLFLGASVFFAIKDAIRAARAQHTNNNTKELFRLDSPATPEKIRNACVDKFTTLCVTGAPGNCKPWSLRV
Details: not given; call rule not given here
The essentials:
(§1)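 XO (15 U/L) in 0.1 M sodium pyrophosphate buffer pH 8.3 with 0.3 mM Na₂EDTA, preincubated 15 min with test compound; reaction started by adding 64 μM xanthine. Inhibition read as lowered uric acid concentration, in triplicate. Single-point screen at 10 µg/mL; compounds above 50% inhibition were then run over a wide concentration range to derive IC₅₀.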
For `CC(C)CCOc1ccc(-c2nc(-c3cccnc3)cn2O)cc1C#N`, the IC50 (in general, the concentration that gives 50% inhibition) turned out to be 6.73 µM and the negative-log IC50 (pIC50) (as a rule, the negative decadic logarithm of the IC50, by convention in mol/L) turned out to be 5.17.
In the case of `Cc1cc(-c2n[nH]c(-c3ccc(OCCO)c(C#N)c3)n2)ccn1`, the pIC50 was found to be 7.4.
Same read-out and setting: under `N#Cc1cc(-n2cc(-c3ccncc3)nn2)ccc1OCc1ccccc1` stands 4.35.
`N#Cc1cc(-n2cc(-c3ccncc3)nn2)ccc1OC1CCCC1`: the pIC50 stood at 5.17.
Same read-out and setting: the value for `COc1ccc(COc2ccc(-n3cc(-c4ccncc4)nn3)cc2C#N)cc1` was 4.63; that for `CC(C)Oc1ccc(-n2cc(-c3ccncc3)nn2)cc1C#N` was 4.6; that for `Cc1cc(-c2nnc(-c3ccc(OCC(=O)O)c(C#N)c3)[nH]2)ccn1` was 6.96.
Still for that read-out and setting: the value for `CC(C)CCOc1ccc(-n2cc(-c3ccncc3)nn2)cc1C#N` was 5.09; that for `CC(C)COc1ccc(-c2nnc(-c3ccnc(Cl)c3)[nH]2)cc1[N+](=O)[O-]` was 8.
As to `CC(C)Oc1ccc(-c2nc(-c3ccncc3)cn2O)cc1C#N`, the IC50 worked out at 4.75 µM and the pIC50 was determined as 5.32.
As to `CCC(C)Oc1ccc(-n2cc(-c3ccncc3)nn2)cc1C#N` (configuration not stated), the pIC50 was found to be 4.74.
With `Cc1cc(-c2n[nH]c(-c3ccc(OCC4COC(C)(C)O4)c(C#N)c3)n2)ccn1` (configuration not stated), the pIC50 was 7.22.
Still for that read-out and setting: under `CCOC(=O)c1cc(-c2nnc(-c3ccnc(C)c3)[nH]2)ccc1OCC(C)C` stands 7.7.
Turning to `COc1ccc(-c2nc(-c3ccncc3)cn2O)cc1C#N`, the IC50 came out at 15.4 µM and the pIC50 came out at 4.81.
`Cc1cc(-c2nnc(-c3ccc(OCCOCCOCCCl)c(C#N)c3)[nH]2)ccn1`: the pIC50 stood at 7.68.
As to `Cc1cc(-c2n[nH]c(-c3ccc(O)c(C#N)c3)n2)ccn1`, the pIC50 was 7.37.
Same read-out and setting: the value for `COCOc1ccc(-c2nc(-c3ccnc(C)c3)n[nH]2)cc1C#N` was 7.62; that for `COCCOCCOc1ccc(-c2nc(-c3ccnc(C)c3)n[nH]2)cc1C#N` was 7.51.
Regarding `CCC(C)Oc1ccc(-c2nc(-c3ccncc3)cn2O)cc1C#N` (configuration not stated), the IC50 worked out at 4.35 µM and the pIC50 came to 5.36.
On to `N#Cc1cc(-c2n[nH]c(-c3ccncc3)n2)ccn1` [TOPIROXOSTAT], for which the IC50 amounted to 0.0048 µM.
`CCCCOc1ccc(-n2cc(-c3ccncc3)nn2)cc1C#N`: the pIC50 stood at 4.68.
Consider `CCCCOCCOCCOc1ccc(-c2nnc(-c3ccnc(C)c3)[nH]2)cc1C#N`, for which the pIC50 was found to be 7.59.
With `Cc1cc(-c2n[nH]c(-c3ccc(OCC(C)C)c(C#N)c3)n2)ccn1`, the pIC50 was found to be 7.77.
Same read-out and setting: the value for `Cc1cc(-c2nc(-c3ccc(OCC(C)C)c([N+](=O)[O-])c3)n[nH]2)ccn1` was 8; that for `CC(C)COc1ccc(-c2nc(-c3cccnc3)n[nH]2)cc1[N+](=O)[O-]` was 5.23.
Take `C=CCOc1ccc(-c2nc(-c3cccnc3)cn2O)cc1C#N`: the IC50 was found to be 9.62 µM and the pIC50 was determined as 5.02.
For the molecule `COCCOc1ccc(-c2nc(-c3ccnc(C)c3)n[nH]2)cc1C#N`, the pIC50 is 7.19.
On to `CC(C)COc1ccc(-c2nc(-c3cccnc3)cn2O)cc1C#N`, for which the IC50 turned out to be 10.3 µM and the pIC50 was 4.99.
As for `CCCCCOc1ccc(-n2cc(-c3ccncc3)nn2)cc1C#N`, the pIC50 was 4.79.
On to `COCCOCOc1ccc(-c2nc(-c3ccnc(C)c3)n[nH]2)cc1C#N`, for which the pIC50 stood at 7.62.
Turning to `CC(C)CCOc1ccc(-c2nc(-c3ccncc3)cn2O)cc1C#N`, the IC50 was found to be 0.64 µM and the pIC50 came out at 6.19.

Still in this data set, the particulars now being: cattle.
On to `CC(C)CCOc1ccc(-c2nc(-c3ccncc3)cn2O)cc1C#N`, for which the “inhibition (INH)” value is reported as “Dose-dependent effect”.

In another data set the target is T1, Xanthine dehydrogenase/oxidase. Kind of data set: Mixed-type inhibition of bovine xanthine oxidase assessed as reduction in uric acid formation using xanthine as substrate preincubated for 15 mins followed by substrate addition by spectrophotometry based Lineweaver-Burk plot analysis. Conditions: cattle.
Regarding `CC(C)CCOc1ccc(-c2nc(-c3ccncc3)cn2O)cc1C#N`, the “inhibition (INH)” value was “Active”.

A further data set shares this target. Kind of data set: Inhibition of bovine xanthine oxidase assessed as reduction in uric acid formation at 10 ug/ml using xanthine as substrate preincubated for 15 mins followed by substrate addition by spectrophotometric analysis. Conditions: cattle. The essentials: as §1
`N#Cc1cccc(-c2nc(-c3ccncc3)cn2O)c1`: the “inhibition (INH)” value is on record as less than 50%.
With `CC(C)Oc1ccc(-c2nc(-c3cccnc3)cn2O)cc1C#N`, the “inhibition (INH)” value was less than 50%.
`N#Cc1cccc(-c2nc(-c3cccnc3)cn2O)c1`: the “inhibition (INH)” value was less than 50%.
For `CCC(C)Oc1ccc(-c2nc(-c3cccnc3)cn2O)cc1C#N` (configuration not stated), the “inhibition (INH)” value is on record as less than 50%.
The same measure, in the same setting: under `CC(C)COc1ccc(-c2nc(-c3ccncc3)cn2O)cc1C#N` stands less than 50%.
On to `C=CCOc1ccc(-c2nc(-c3ccncc3)cn2O)cc1C#N`, for which the “inhibition (INH)” value was less than 50%.
Take `COc1ccc(-c2nc(-c3cccnc3)cn2O)cc1C#N`: the “inhibition (INH)” value is given as less than 50%.
